Source: the EternaBench riboswitch data

Key:
MS2 coat protein [1] = experiment: apparent Kd, MS2 coat protein; higher = weaker binding; RNA-MaP array; tryptophan 2.4 mM where present
In short: (§1)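 Green signal from SNAP-549-labelled MS2 coat protein was normalised to red-channel RNA signal and to the median Fmax of control clusters. The protein was titrated from 0.7 or 1.5 nM, doubling to 3 µM, without and then with constant ligand, over designs transcribed by stalled E. coli RNA polymerase on Illumina sequencing-chip clusters, in 100 mM Tris-HCl pH 7.5, 80 mM KCl, 4 mM MgCl2, BSA, DTT, yeast tRNA and Tween-20. The apparent Kd is the median of filtered per-cluster binding-curve fits.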

MS2 coat protein [2] = experiment: apparent Kd, MS2 coat protein; higher = weaker binding; RNA-MaP array; theophylline 2 mM where present
In short: as §1

[3] = designed as: ON switch for tryptophan, no ligand
[4] = ligand present: tryptophan, designed as: ON switch for tryptophan
[5] = designed as: OFF switch for tryptophan, no ligand
[6] = ligand present: tryptophan, designed as: OFF switch for tryptophan
[7] = designed as: ON switch for theophylline, no ligand
[8] = ligand present: theophylline, designed as: ON switch for theophylline

Sequence	apparent Kd (MS2 coat protein [1]; [3])	apparent Kd (MS2 coat protein [1]; [4])	apparent Kd (MS2 coat protein [1]; [5])	apparent Kd (MS2 coat protein [1]; [6])	also measured
GGUUACUCUACGGCCGCCACUGAUAAAUAAUAAACCUGUACAUAAACAUGAGGAUCACCCAUGUACAGGACCGGGUAGUGUAACC	32.8 nM	24.1 nM	–	–	–
ACGUUGAAGUCGGCCGCCACUGAUUUCAUGUUCAACAUGAGGAUCACCCAUGUACCUUAUGUUAACAGGACCGGGACGUAUACGA	479 nM	117 nM	–	–	–
AACGCGGUGAUGGUAGCCGGACGCUAGGUACGAGGACCGGUACGGCCGCCACUCGGAGUCCUACGACAUGAGGAUCACCCAUGUA	127 nM	67.5 nM	–	–	–
AACAUGAGGAUCACCCAUGUGUCCUCGAAACGAGGACCGGUACGGCCGCCACUCGAAGCAUGUUGACGAAAAGUCAGCAUGCAAA	–	–	318 nM	1060 nM	–
GCGUGGUCUGCGGCCGCCACUCAAGGAGCUACAUAGCUCCUAGACAUGAGGAUCACCCAUGUCGCGAGGACCGGGUAGAUUCUCC	96 nM	30.8 nM	–	–	–
AGUUUGGACUCGGCCGCCACUCGUGAUGCUUUGGCACAUGAGGAUCACCCAUGUGGUCGGCCUUAGAGGACCGGGAGUACCAGCC	405 nM	43 nM	–	–	–
AUAAUAAUCAUGGGUGAAGGUCCUCGCAAACGAGGACCGGUACGGCCGCCACUCGAACAUGAGGAUCACCCAUGUGUGAGGACCU	58.8 nM	36.9 nM	–	–	–
GUUGUAUACUCGGCCGCCACUGAGAGAGUCAUGUAAACAUGAGGAUCACCCAUGUAAUAUAUAUACAGGACCGGGAGUAUGGUAA	–	–	15 nM	12.9 nM	–
GAGUAGAGGACGGCCGCCACUGAACAUGAGGAUCACCCAUGUCGUGAUCCGUUACCUAAAGAAGAUAGGACCGGGUCAUGUACUC	–	–	27.3 nM	28.7 nM	–
GGAGUAGAUGCGGCCGCCACUUUCUCAAGACACUACAUGAGGAUCACCCAUGUCCAUUCUACACUAAGGACCGGGCAUCCCAUGG	54.3 nM	39.5 nM	–	–	–
UUUUACGGCGAUCUGGGUUUACCAGAUCGGCGAGGACCGGUACGGCCGCCACUCGUGUUUCUUUGACAUGAGGAUCACCCAUGUA	26.9 nM	16.2 nM	–	–	–
AAUAAUAAGGCGGCCGCCACUACACAUGAGGAUCACCCAUGUCUCGCGGGCUUGCGUUGGGAAUGUAGGACCGGGCCAAUAAUAA	–	–	24.3 nM	18.3 nM	–
CUACAUUUGUAGAAACCGGUCAACAAUAAUCGAGGACCGGUACGGCCGCCACUCGUAUAAUUUAAUACAUGAGGAUCACCCAUGU	14.9 nM	15.4 nM	–	–	–
CCUCAAUAGACGGCCGCCACUGAGACAUGAGGAUACAUGAGGAUCACCCAUGUGGGUGUGUCACGCAGGACCGGGUCAAGACCCG	523 nM	514 nM	–	–	–
UAUCGUCAGACGGCCGCCACUAGAACAUGAGGAUCACCCAUGUAAGUGGCCGGUCUCCUCAUGACUAGGACCGGGUCUGACGAAU	–	–	8.69 nM	9.94 nM	–
AGUUAUUCGAACAUGGUUGACGAGUGGCAACGAGGACCGGUACGGCCGCCACUCGAAUAAACAUGAGGAUCACCCAUGUACAAAU	342 nM	287 nM	–	–	–
AAUAUAUAGACGGCCGCCACUGGAACCAAUACAUGAGGAUCACCCAUGUGAAAAGGAUAGGUUCACAGGACCGGGUCUUCAUGUA	25.7 nM	9.99 nM	–	–	–
AGUUACUCGAACAUGGUUGACGAGUGGCAACGAGGACCGGUACGGCCGCCACUCGAAUAAACAUGAGGAUCACCCAUGUACAAAU	135 nM	104 nM	–	–	–
UUAUAAGUACCGGUCCUCAGAUCCUCAUGACGAGGACCGGUACGGCCGCCACUCGAAACAUGAGGAUCACCCAUGUAAUAAUAUU	–	–	22.1 nM	20 nM	–
AAUUAAACAUCGGCCGCCACUUACUCAUGAGGUAACAACAUGAGGAUCACCCAUGUUUGAGGAUCAAGGACCGGGAUGUAAUUUU	29.8 nM	22.2 nM	–	–	–
AACAUGAGGAUCACCCAUGUCCCAUGUGAACGAGGACCGGUACGGCCGCCACUCGACUGAGGCGGCACAUGAGGAUCACCCACAU	170 nM	314 nM	–	–	–

Sequence	apparent Kd (MS2 coat protein [1]; [3])	apparent Kd (MS2 coat protein [1]; [4])	apparent Kd (MS2 coat protein [1]; [5])	apparent Kd (MS2 coat protein [1]; [6])	also measured
CUAUAUAUAUCGGCCGCCACUUACUCAUGAGGUAACAACAUGAGGAUCACCCAUGUUUGAGGAUCAAGGACCGGGAUAUAUAUAG	27.4 nM	16.6 nM	–	–	–
AUAACCCUUGACUAAAACACUAAAUCAGUUCGAGGACCGGUACGGCCGCCACUCGUGUCAAGACAUGAGGAUCACCCAUGUACCU	35.8 nM	23.3 nM	–	–	–
AACAUGAGGAUCACCCAUGUGUCCUCGAAACGAGGACCGGUACGGCCGCCACUCGAAAUAAGCUGUUGACGAAAAGUCAGCAGCA	–	–	281 nM	501 nM	–
GCUAGGUCAUCGGCCGCCACUAUUAGUGGUUCGAACAUGAGGAUCACCCAUGUGCCACAUGCGCAUAGGACCGGGAUGACCUAGC	12.7 nM	9.42 nM	–	–	–
ACAUUAGCCACGGCCGCCACUGCCUUAUGAUUAUAAGGAUUAAUGAACAUGAGGAUCACCCAUGUCAGGACCGGGUGCCUACCAU	22 nM	20.7 nM	–	–	–
UAUUAUCAGUCGGCCGCCACUGACACAUGAGGAUCACCCAUGUAAUUUGGGUUAUAUAGAAAAUACAGGACCGGGACUAAGGCUA	–	–	260 nM	276 nM	–
GAGCUCGUGGACUGGCGUGCUCCGCUCCGUCGAGGACCGGUACGGCCGCCACUCGACAUGAGGAUCACCCAUGUGUGAGCUCGCG	–	–	62.5 nM	30.6 nM	–
AUUGUCGUGUCGGCCGCCACUGUCAUGGUUUUCGUGGAAAACAUGAGGAUCACCCAUGUAAUUGACAGGACCGGGACAUGGCGGC	–	–	9.29 nM	10.4 nM	–
UAAUCAGUGCCGGUUCUCGGAUCCUCAUGUCGAGGACCGGUACGGCCGCCACUCGGAACAUGAGGAUCACCCAUGUAAUAAUAAU	–	–	97.3 nM	92.7 nM	–
AAUUAUCAGUCGGCCGCCACUGACACAUGAGGAUCACCCAUGUAACUUGGGUUAAAUUUAAUAAACAGGACCGGGACAAAGGCUA	–	–	186 nM	184 nM	–
UCGUUUUAGUCGGCCGCCACUGUAUGCAUGUUUAACAUGAGGAUCACCCAUGUCCCGUUCUAUUUCAGGACCGGGACGUAAUCGA	525 nM	344 nM	–	–	–
AGCGUGCAUAGGAAAACUAUGUACGCAAAUCGAGGACCGGUACGGCCGCCACUCGUCCUCAACAUGAGGAUCACCCAUGUAAUAA	–	–	19.9 nM	34.7 nM	–
UUCGUAUUGUCGGCCGCCACUGCAACAUGAGGAUCACCCAUGUAAGAAUGGUUGUAAAUAUAUUACAGGACCGGGACAAUAGUAA	–	–	17.6 nM	51.6 nM	–
AAUUUAUGGUUCUUGAUGUAGUAUCUAUUUCGAGGACCGGUACGGCCGCCACUCGUAAAUUACAUGAGGAUCACCCAUGUUAGCU	–	–	24.6 nM	29.5 nM	–
CUCAUCCACGCGGCCGCCACUAUUUUUAGGUGUGGGUGUGACGUAUUACAUGAGGAUCACCCAUGUAGGACCGGGCGUGGAUGAG	–	–	385 nM	485 nM	–
CACGCACGAUCGGCCGCCACUCAUGUAGCUUACAUGAGGAUCACCCAUGUAUUUUCUUUCUUAUAGAGGACCGGGAUCGUGCGUG	17.6 nM	15.3 nM	–	–	–
CUUGGCUGUGCGGCCGCCACUGACUCAUCCUGCAUUACAUGAGGAUCACCCAUGUUGCGGCCUCCCAGGACCGGGCAUAGCCUGC	390 nM	91.3 nM	–	–	–
AUUCAUGGAAACAUGACAUACAUAACCGGUCGAGGACCGGUACGGCCGCCACUCGGUUGGUGGCACAUGAGGAUCACCCAUGUUA	23.9 nM	26.4 nM	–	–	–
AGCAUGUUAGCAGAUACCAGACGUUUUAUGAUCCAUGUAACAUGAGGAUCACCCAUGUAAGUCCCUUGGCAGCUGAAAUAAUGCA	–	–	–	–	apparent Kd (MS2 coat protein [2]; [7]): 155 nM; apparent Kd (MS2 coat protein [2]; [8]): 301 nM
AUCGUACCUGAUGAUACCAGCAAGUGAUCAUAACAUGAGGAUCACCCAUGUAAUCAGUGAUGCCCUUGGCAGCAUAGUCGAUACA	–	–	–	–	apparent Kd (MS2 coat protein [2]; [7]): 164 nM; apparent Kd (MS2 coat protein [2]; [8]): 99.8 nM
GAUGAACUAUUUGAUACCAGACCACAUGAGGAUCACCCAUGUGAGUUUCGUCCUUAGCCGGUCCCUUGGCAGCAAAUAGUUUAUC	–	–	–	–	apparent Kd (MS2 coat protein [2]; designed as: OFF switch for theophylline, no ligand): 16.9 nM; apparent Kd (MS2 coat protein [2]; ligand present: theophylline, designed as: OFF switch for theophylline): 52.5 nM
